RORA inh – inhibitors of orphan receptor RORA, primary screen, cell-based, luminescence | CHO-K1 Gal4-RORA LBD luciferase reporter | inhibition, % at 10 µM | hit rate 0.43% among 65,000;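 active = inhibition above the mean of all tested compounds plus 3 SD, cut at about 52% in these data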;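 also: 0% = RORA-transfected cells with DMSO and 100% = mock-transfected cells lacking RORA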
Target sequence (P35398 whole entry, looked up, the tested form may be a part): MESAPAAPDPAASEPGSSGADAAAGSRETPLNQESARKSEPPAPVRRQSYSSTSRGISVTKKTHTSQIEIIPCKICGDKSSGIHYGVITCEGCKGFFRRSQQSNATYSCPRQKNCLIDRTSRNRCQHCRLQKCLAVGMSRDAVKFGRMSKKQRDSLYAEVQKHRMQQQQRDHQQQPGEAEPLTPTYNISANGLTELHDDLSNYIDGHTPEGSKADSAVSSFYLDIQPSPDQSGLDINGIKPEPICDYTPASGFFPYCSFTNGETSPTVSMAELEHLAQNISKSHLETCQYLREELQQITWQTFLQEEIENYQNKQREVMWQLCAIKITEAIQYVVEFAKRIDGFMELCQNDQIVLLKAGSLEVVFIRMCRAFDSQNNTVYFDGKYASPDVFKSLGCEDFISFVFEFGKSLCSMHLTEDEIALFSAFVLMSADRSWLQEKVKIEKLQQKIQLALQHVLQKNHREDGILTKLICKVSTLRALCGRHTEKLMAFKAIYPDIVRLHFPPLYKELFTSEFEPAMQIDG
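Material: transiently transfected CHO-K1 cells, Gal4-DBD/human RORA-LBD fusion plus 5xGal4-luciferase reporter; doses: single concentration per compound, 10 µM final; incubation: 20 h at 37 °C; detection: luminescence from basal luciferase reporter expression; read-out: % inhibition of basal luciferase versus +RORA/-RORA DMSO controls; replication: tested once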
The depositor's hits bear a star. Shown is part of a subset that was picked to be rich in hits.

SMILES	RORA inh
O=C1CN=C(c2ccccc2)c2oc3ccc(Br)cc3c2N1	10
Cn1c2ccccc2c2c(C(=O)N3CCC4(CC3)OCCO4)cn(C3CCCCC3)c(=O)c21	0
Nc1ccc(S(=O)(=O)N2CC3CC(C2)c2cccc(=O)n2C3)cc1 (stereo not drawn)	-10
CC1(C)CN=C(Nc2nc3ccccc3s2)S1	-54
Cc1cccc(NC2=NCCCS2)c1C	19
CCCNC(=O)N1C2CCC1CC(O)(c1cccnc1)C2 (stereo not drawn)	-13
CN(C(=O)c1ccco1)C1(c2ccccc2Cl)CCCCC1=O (stereo not drawn)	7
COc1cc2nc(CN3CC=C(c4ccccc4)CC3)[nH]c(=O)c2cc1OC	80*
CCC(=NC1CC1)c1c(O)n(-c2ccc(OC)cc2)c(=O)[nH]c1=O	3
CCn1nc(-c2cccs2)nc2c(=O)n(C)c(=O)nc1-2	91*
COc1cccc(OC)c1C1=NCC(=O)Nc2c1oc1ccc(Br)cc21	62*
CC(C)C(=O)N1CCN(CCN=Cc2c(O)n(C)c(=O)n(C)c2=O)CC1	5
O=C(c1cc2c(s1)-c1ccccc1OC2)N1CCC2(CC1)OCCO2	-54
O=c1[nH]c2ccccc2n1CCCN1CCC(n2c(=O)[nH]c3cc(Cl)ccc32)CC1	14
COc1ccc2c(c1)c(C(=O)CN1CCN(C)CC1)c(C)n2Cc1ccccc1	-29

Compound activity (PubChem)
